Measurements reported in ChEMBL document CHEMBL4390662, “Design, synthesis and biological evaluation of novel α-acyloxy carboxamides via Passerini reaction as caspase 3/7 activators” (Eur J Med Chem, 2019).

Key:
NFS-60 [1] = assay: Cytotoxicity against mouse NFS60 cells assessed as cell growth inhibition incubated for 72 hrs by MTT assay; type: functional, cell-based; details: NFS-60, 72 h
Outline: (§1)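 Cells grown in RPMI-1640 with 10% FBS and seeded at 5×10^3 per well. After 24 h, serial concentrations given for 72 h at 37°C, 5% CO2. Then 5 mg/mL MTT stock added for 3 h, formazan dissolved in DMSO, A570 read. IC50 calculated from the curves.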

HepG2 [2] = assay: Induction of apoptosis in human HepG2 cells assessed as viable cells level at IC50 incubated for 72 hrs by annexin V/propidium iodide staining based flow cytometry (reference value: 98.97%); type: functional
NFS-60 [3] = assay: Induction of apoptosis in mouse NFS60 cells assessed as early apoptotic cells level at IC50 incubated for 72 hrs by annexin V/propidium iodide staining based flow cytometry (reference value: 0.46%); type: functional
HepG2 [4] = assay: Cytotoxicity against human HepG2 cells assessed as cell growth inhibition incubated for 72 hrs by MTT assay; type: functional, cell-based; details: HepG2, 72 h; outline: as §1
MCF7 [5] = assay: Induction of apoptosis in human MCF7 cells assessed as viable cells level at IC50 incubated for 72 hrs by annexin V/propidium iodide staining based flow cytometry (reference value: 99.5%); type: functional
HepG2 [6] = assay: Induction of apoptosis in human HepG2 cells assessed as caspase 3/7 activity using DEVD aminoluciferin as substrate at IC50 after 24 hrs by fluorescence assay relative to control; type: functional
Outline: (§2)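 Caspase 3/7 activation measured with Caspase-Glo 3/7 kit using a luminogenic caspase-cleavable substrate. […] Reported as percent activation, mean ± SEM.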

MCF7 [7] = assay: Induction of apoptosis in human MCF7 cells assessed as late apoptotic cells at IC50 incubated for 72 hrs by annexin V/propidium iodide staining based flow cytometry (reference value: 0.01 +/- 0.001%); type: functional
WI-38 = assay: Cytotoxicity against human WI38 cells assessed as cell growth inhibition incubated for 72 hrs by MTT assay; type: cell-based
Outline: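 Wi-38 fibroblasts grown in DMEM with 10% FBS and seeded at 5×10^3 per well. Attachment 24 h, then serial concentrations for 72 h at 37°C, 5% CO2. MTT stock (5 mg/mL) added for 3 h at 37°C, DMSO solubilization, absorbance at 570 nm. IC50 estimated.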

NFS-60 [8] = assay: Induction of apoptosis in mouse NFS60 cells assessed as total apoptotic cells at IC50 incubated for 72 hrs by annexin V/propidium iodide staining based flow cytometry (reference value: 0.495 +/- 0.01%); type: functional
NFS-60 [9] = assay: Induction of apoptosis in mouse NFS60 cells assessed as late apoptotic cells level at IC50 incubated for 72 hrs by annexin V/propidium iodide staining based flow cytometry (reference value: 0.01%); type: functional
HepG2 [10] = assay: Induction of apoptosis in human HepG2 cells assessed as late apoptotic cells at IC50 incubated for 72 hrs by annexin V/propidium iodide staining based flow cytometry (reference value: 0.1 +/- 0.001%); type: functional
MCF7 [11] = assay: Induction of apoptosis in human MCF7 cells assessed as total apoptotic cells at IC50 incubated for 72 hrs by annexin V/propidium iodide staining based flow cytometry (reference value: 0.48 +/- 0.01%); type: functional
MCF7 [12] = assay: Induction of apoptosis in human MCF7 cells assessed as caspase 3/7 activity using DEVD aminoluciferin as substrate at IC50 after 24 hrs […] relative to control; type: functional; outline: as §2
NFS-60 [13] = assay: Induction of apoptosis in mouse NFS60 cells assessed as viable cells level at IC50 incubated for 72 hrs by annexin V/propidium iodide staining based flow cytometry (reference value: 99.52%); type: functional
NFS-60 [14] = assay: Induction of apoptosis in mouse NFS60 cells assessed as necrotic cells level at IC50 incubated for 72 hrs by annexin V/propidium iodide staining based flow cytometry (reference value: 0.01%); type: functional
HepG2 [15] = assay: Induction of apoptosis in human HepG2 cells assessed as early apoptotic cells level at IC50 incubated for 72 hrs by annexin V/propidium iodide staining based flow cytometry (reference value: 0.05%); type: functional
MCF7 [16] = assay: Induction of apoptosis in human MCF7 cells assessed as late apoptotic cells level at IC50 incubated for 72 hrs by annexin V/propidium iodide staining based flow cytometry (reference value: 0.01%); type: functional
MCF7 [17] = assay: Induction of apoptosis in human MCF7 cells assessed as early apoptotic cells level at IC50 incubated for 72 hrs by annexin V/propidium iodide staining based flow cytometry (reference value: 0.01%); type: functional
MCF7 [18] = assay: Induction of apoptosis in human MCF7 cells assessed as necrotic cells level at IC50 incubated for 72 hrs by annexin V/propidium iodide staining based flow cytometry (reference value: 0.48%); type: functional
NFS-60 [19] = assay: Induction of apoptosis in mouse NFS60 cells assessed as late apoptotic cells at IC50 incubated for 72 hrs by annexin V/propidium iodide staining based flow cytometry (reference value: 0.015 +/- 0.01%)
HepG2 [20] = assay: Induction of apoptosis in human HepG2 cells assessed as late apoptotic cells level at IC50 incubated for 72 hrs by annexin V/propidium iodide staining based flow cytometry (reference value: 0.1%); type: functional
MCF7 [21] = assay: Induction of apoptosis in human MCF7 cells assessed as early apoptotic cells at IC50 incubated for 72 hrs by annexin V/propidium iodide staining based flow cytometry (reference value: 0.47 +/- 0.01%); type: functional
HepG2 [22] = assay: Induction of apoptosis in human HepG2 cells assessed as total apoptotic cells at IC50 incubated for 72 hrs by annexin V/propidium iodide staining based flow cytometry (reference value: 0.169 +/- 0.02%); type: functional
HepG2 [23] = assay: Induction of apoptosis in human HepG2 cells assessed as necrotic cells level at IC50 incubated for 72 hrs by annexin V/propidium iodide staining based flow cytometry (reference value: 0.87%); type: functional
NFS-60 [24] = assay: Induction of apoptosis in mouse NFS60 cells assessed as early apoptotic cells at IC50 incubated for 72 hrs by annexin V/propidium iodide staining based flow cytometry (reference value: 0.02 +/- 0.01%); type: functional
NFS-60 [25] = assay: Induction of apoptosis in mouse NFS60 cells assessed as caspase 3/7 activity using DEVD aminoluciferin as substrate at IC50 after 24 hrs […] relative to control; type: functional; outline: as §2
HepG2 [26] = assay: Induction of apoptosis in human HepG2 cells assessed as early apoptotic cells at IC50 incubated for 72 hrs by annexin V/propidium iodide staining based flow cytometry (reference value: 0.78 +/- 0.09%); type: functional

Compound: COc1cccc2c1C(=O)c1c(O)c3c(c(O)c1C2=O)C[C@@](O)(C(=O)CO)C[C@@H]3O[C@H]1C[C@H](N)[C@H](O)[C@H](C)O1 [DOXORUBICIN]
- IC50 (NFS-60 [1]): 13 nM
- Activity (HepG2 [2]): 53.61%
- Activity (NFS-60 [3]): 7.27%
- IC50 (HepG2 [4]): 10 nM
- Activity (MCF7 [5]): 60.42%
- Activity (HepG2 [6]): 48.09%
- Activity (MCF7 [7]): 20.445%
- IC50 (WI-38; Homo sapiens, WI-38, 72 h): 26.6 nM
- EC100 (WI-38; human, wi-38, 72 h): 0.0121 µM
- Activity (NFS-60 [8]): 34.595%
- Activity (NFS-60 [9]): 21.62%
- Activity (HepG2 [10]): 25.49%
- Activity (MCF7 [11]): 33.974%
- Activity (MCF7 [12]): 42.94%
- Activity (NFS-60 [13]): 58.34%
- Activity (NFS-60 [14]): 12.76%
- Activity (HepG2 [15]): 10.54%
- Activity (MCF7 [16]): 18.78%
- Activity (MCF7 [17]): 5.92%
- Activity (MCF7 [18]): 14.88%
- Activity (NFS-60 [19]): 23.215%
- Activity (HepG2 [20]): 23.91%
- Activity (MCF7 [21]): 13.53%
- Activity (HepG2 [22]): 36.08%
- Activity (HepG2 [23]): 11.94%
- Activity (NFS-60 [24]): 11.379%
- Activity (NFS-60 [25]): 45.39%
- Activity (HepG2 [26]): 10.59%
